From the EternaBench riboswitch data

Test system: MS2 coat protein
Assay: apparent Kd, MS2 coat protein; higher = weaker binding; RNA-MaP array; FMN 200 µM where present
Summary of the method: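 Stalled E. coli RNA polymerase produced the designs on Illumina sequencing-chip clusters. SNAP-549-labelled MS2 coat protein was added from 0.7 or 1.5 nM, doubling to 3 µM, without and then with constant ligand, in 100 mM Tris-HCl pH 7.5, 80 mM KCl, 4 mM MgCl2, BSA, DTT, yeast tRNA and Tween-20. The apparent Kd is the median of filtered per-cluster fits of green signal normalised to red-channel RNA signal and control-cluster median Fmax.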

[1] = designed as: ON switch for flavin mononucleotide, no ligand
[2] = ligand present: flavin mononucleotide, designed as: ON switch for flavin mononucleotide
[3] = designed as: OFF switch for flavin mononucleotide, no ligand
[4] = ligand present: flavin mononucleotide, designed as: OFF switch for flavin mononucleotide

| Sequence | apparent Kd [1] [nM] | apparent Kd [2] [nM] | apparent Kd [3] [nM] | apparent Kd [4] [nM] |
| --- | --- | --- | --- | --- |
| UUGGACGUCGUAGGAAAUGUAGGAUAUUCCUACAUGAGGAUCACCCAUGUUGACAUGGAAGAAGGACAGAAGGACGAUGUCCAU | 517 | 11 | – | – |
| UUAAAUCAUGUAGGAUAUGCAUGGCGAAGCUACGCAGAAGGACAUGAGGAUCACCCAUGUUAUAGCUACCCAGAACGGUGGCAA | – | – | 75.5 | 267 |
| GAGAAACAUGAGGAUCACCCAUGUGAGGAUAUGCGUACGUUGUCCGUAGGCGACGUGCGCAGAAGGCGCAAAGG | – | – | 83.9 | 118 |
| UAUCGGGUGCGACUCGCAAGAGGGACAGAAGGCCAUCGACAUGAGGAUCACCCAUGUAACGAAAUGGAGGAUAUGUCUGGUCGA | 27.5 | 5.65 | – | – |
| UUAUACGUUGAGGAUAUGCGACUUUGUAUAGUUGUAGAAGGCGAUACAUGAGGAUCACCCAUGUUUAUGGGCAU | – | – | 323 | 554 |
| GAGUGGAAGGCCGCUACAUGAGGAUCACCCAUGUGCUAAGCACAGGAUAUCGCGCGGGCCCGGCGCGAGAAGGGUGACGGCCUU | 1010 | 272 | – | – |
| GUGGUACAUGAGGAUCACCCAUGUAAGGAUAUAGUCGUCUGGUGGUCUCGGGUGGUGGCUAGAAGGUGCGUGCG | – | – | 189 | 177 |
| GUGGUACAUGAGGAUCACCCAUGUUAGGAUAUCGCGUGAGGUUUUACUUCCACACACACGAGAAGGGACGUCUU | – | – | 44.3 | 36.2 |
| CGAAAUGAUAGAGGAUAUGUUAUACAUGAGGAUCACCCAUGUUUAAUGGGAUUAAUAAAUAUCUUACAGAAGGCUAUUCAAUCG | – | – | 32 | 20.7 |
| AUACCACGAGGAUAUCGUCUAUAUUACAUGAGGAUCACCCAUGUUAUAUUUGUAAUGUUUCGAGAAGGCGUGUUUU | – | – | 15.3 | 13.3 |
| AGAGUGUGAGGAUAUAUGGUGCAGAUGAAGGGAUAGAAGGAGUAGAAGGUACAUGAGGAUCACCCAUGUUAGGA | – | – | 27.4 | 21.7 |
| GGACGUCUCAUUAACAUGAGGAUCACCCAUGUCGAAAGACAUGAGGAUAUGGAUCCUAAUUGGAUCCAGAAGGCAUGGACGUCC | 98 | 582 | – | – |
| CGAGGACAUGAGGAUCACCCAUGUAGCUACAAAACGCAGCGACAGGAUAUCCUCUGGUUCCCAUAGGAGAAGGGUCAAACCUUG | 29.4 | 47.3 | – | – |
| GUUUGGGCAGGAUAUACAUGAGGAUCACCCAUGUGUUUUUUGUGUGUUUUGUUAUCGUGUAGAAGGGUUCGGGC | – | – | 68.5 | 147 |
| AAAACAUGAGGAUCACCCAUGUAAAGAACGGUUAAUAGAUCUGAGGAUAUACUAGAAUUUAGGUAGUAGAAGGCAGUGGGUACA | 35 | 26.2 | – | – |
| AUUUAAAUGUCAGGAUAUGUUAGUUUAUACAUAGUAGAAGGGAUAAUUAUACUCAUGUACAUGAGGAUCACCCAUGUUAAAUAA | 206 | 107 | – | – |
| GGACGUCACAUCUACAUGAGGAUCACCCAUGUCAAAAGACAUGAGGAUAUGCUUCCUAAUUGGAAGCAGAAGGCAUGGACGUCC | 1210 | 67.5 | – | – |
| AAAACAUGAGGAUCACCCAUGUAAAGAUCGGUUAAUAAAAGUGAGGAUAUACUAAAUUUUAUAUAGUAGAAGGCACUGGGUACA | 22.9 | 30.1 | – | – |

| Sequence | apparent Kd [1] [nM] | apparent Kd [2] [nM] | apparent Kd [3] [nM] | apparent Kd [4] [nM] |
| --- | --- | --- | --- | --- |
| AAGAAACAUGAGGAUCACCCAUGUCAGGAUAUGCAGGACUGACGAAAGUCAGUCCAAAGCAGAAGGGACUAGAA | – | – | 60.7 | 81.8 |
| CGUGUCGCAUGAGGAUAUGGUCAGCUUUGCUGACCAGAAGGCAUGUCAAUAGACAUGAGGAUCACCCAUGUAGUUAAGACACGA | 592 | 39.8 | – | – |
| UGAGCCUCGUGAGGAUAUACAUGAGGAUCACCCAUGUAAUAAAUCCAACGGAGGAAACUCCGAAUGUAGAAGGCACGAGGCUCA | – | – | 18.1 | 64.3 |
| GUCGAAACCAUACUAGUCGACGGUCAGGAUAUACAUGAGGAUCACCCAUGUGCUAUUGAUACUAUGUAGAAGGGACCCACCGCA | – | – | 15 | 24.6 |
| GCCUGCUGGCGAGGAUAUUCUGUGCGGUUUCGGCUCGUGUCUGUUACAUGAGGAUCACCCAUGUGGGAGAAGGUGUCUGUGGCC | – | – | 7.76 | 7.28 |
| CGCUCAAUUCUUUAGGUUAGAAUCAGAAGGCGUAACAUGAGGAUCACCCAUGUAUAGAAGUGUAACGAGGAUAUGAAUUGAGCG | – | – | 8.86 | 8.25 |
| CUAUAUAUAUGAGGAUAUCUAUAUCCAACAUGAGGAUCACCCAUGUUGAGGAUCACCCAUGUAAAGGAGAAGGCAUAUAUAUAG | 43.2 | 14.9 | – | – |
| GCGCGCGCCGCAGGAUAUGGUUUGUUCGUUGAACCAGAAGGGCGACAUGAGGAUCACCCAUGUACAUGAGGAUCACCCAUGUGC | – | – | 59.2 | 51 |
| CGCUAGUCAGGAUAUACGAACAUGUCAAAAGACGUGAAGGGACAUGAGGAUCACCCAUGUAGAAGGGACUAGCA | – | – | 35.7 | 114 |
| CGUAGGAUGCAGAAGGCAUGAACAUGAGGAUCACCCAUGUCAAAAGACAUGAGGAUAUGCAUCCUACGAAAAGUGCGAAAGCAC | 17.5 | 5.6 | – | – |
| GCACGUAGACAGAAGGCGACAUGAGGAUCACCCAUGUUGGCUCGGGUAUGACCAAUCCGCAUGAUCGAGGAUAUGUCCGCGGGC | – | – | 265 | 19.2 |
| UCCUUGUCCUGAGGAUAUCCGUGGUUACCGAAAGGAGAAGGCAGGACAUGAGGAUCACCCAUGUACCCAGAAAACGUGCAGAGA | – | – | 59.3 | 467 |
| AUUUUGCGAGGAUAUACAUGAGGAUCACCCAUGUACGCUCAGCAGGGUGAAGGCUCUUGUAGAAGGCGUUCUGA | – | – | 88.2 | 45.8 |
| UGGUACUAGGGAGGAUAUGGGAAGAUACAUGAGGAUCACCCAUGUUUAAGAAGGCCGAGAGGCAACUAGAAGGCCCUAGUACCU | 396 | 16 | – | – |
| UUUAUACAUGAGGAUCACCCAUGUUAGGAUAUGGCUUUAAUGCCGCCGUCAUUAUCCGCCAGAAGGGACGUGUC | – | – | 32.2 | 30.4 |
| CAGUACUGAGGAUAUACAUGAGGAUCACCCAUGUAUCCUAGCUAGGAAACUAGCAAAAGUAGAAGGCAGUACUG | – | – | 16 | 156 |
| CAUUAAUUGAUUAUUGUAUUUUUACAGGAUAUGUUACAUGAGGAUCACCCAUGUUUAUAUGGGAGACAGAAGGGUAUUUAUAGA | – | – | 355 | 193 |
